{"data": "Measured values from different studies", "ABCB1": "ATP-dependent translocase ABCB1 (ABCB1, Homo sapiens, UniProt P08183)", "SLC47A2": "Multidrug and toxin extrusion protein 2 (SLC47A2, Homo sapiens, UniProt Q86VL8)", "note": "Compare with care: the assays were run in different laboratories."}
{"Structure (SMILES)": "COCCc1ccc(OCC(O)CNC(C)C)cc1 (stereo not shown)", "target": "ABCB1", "system": "MDCK-MDR1", "setting": "5 µM", "endpoint": "Papp A→B", "result": "32.1 ×10⁻⁶ cm/s"}
{"Structure (SMILES)": "Cc1ccc(C(=O)N2CCOC[C@H]2Cc2cccc(-n3nccn3)c2)c(-n2nccn2)c1", "target": "Cytochrome P450 2A6 (CYP2A6, Homo sapiens, UniProt P11509)", "assay": "enzyme activity, inhibitor", "system": "human, liver microsomes", "setting": "100 µM", "endpoint": "inhibition", "result": "19%"}
{"Structure (SMILES)": "C[C@]12CCCN1CC1=NNC(=O)c3cc(F)cc4[nH]c2c1c34", "target": "ABCB1", "system": "MDCK-MDR1", "setting": "10 µM", "endpoint": "Papp B→A", "result": "41.2 ×10⁻⁶ cm/s"}
{"Structure (SMILES)": "Nc1nc(NC2CC2)c2ncn([C@H]3C=C[C@@H](CO)C3)c2n1", "target": "SLC47A2", "assay": "transporter uptake, inhibitor", "endpoint": "IC50", "result": "> 500 µM"}
{"Structure (SMILES)": "C=C[C@H]1C[N@@]2CC[C@H]1C[C@@H]2[C@@H](O)c1ccnc2ccc(OC)cc12", "target": "ABCB1", "system": "MDCK-MDR1", "setting": "5 µM", "endpoint": "Papp A→B", "result": "13.1 ×10⁻⁶ cm/s"}
{"Structure (SMILES)": "C[C@H]1O[C@@H](O[C@H]2[C@@H](O)C[C@H](O[C@H]3[C@@H](O)C[C@H](O[C@H]4CC[C@@]5(C)[C@H](CC[C@@H]6[C@@H]5C[C@@H](O)[C@]5(C)[C@@H](C7=CC(=O)OC7)CC[C@]65O)C4)O[C@@H]3C)O[C@@H]2C)C[C@H](O)[C@@H]1O", "target": "ABCB1", "system": "human, plasma", "setting": "oral, 0.5 mg", "endpoint": "half-life", "result": "42.5 h"}
{"Structure (SMILES)": "CN/C(=N/CCSCc1nc[nH]c1C)NC#N", "target": "SLC47A2", "assay": "transporter uptake, inhibitor", "system": "HEK293", "setting": "100 µM, 2 min", "endpoint": "inhibition", "result": "76%"}
{"Structure (SMILES)": "CC1(C)CCC2(CC1)N[C@@H](C(=O)N[C@@H]1CC[C@@H](C(N)=O)OC1)[C@H](c1ccnc(Cl)c1F)[C@]21C(=O)Nc2cc(Cl)ccc21", "target": "ABCB1", "system": "Caco-2", "setting": "1 µM, 2 h", "endpoint": "efflux ratio", "result": 16.1}
{"Structure (SMILES)": "O=C(O)CSc1nnc(Br)n1-c1ccc(C2CC2)c2ccccc12", "target": "SLC47A2", "assay": "transporter uptake, inhibitor", "system": "HEK293", "setting": "10 µM, 2 min", "endpoint": "inhibition", "result": "-16%"}
{"Structure (SMILES)": "CCOc1cc2ncc(C#N)c(Nc3ccc(OCc4ccccn4)c(Cl)c3)c2cc1NC(=O)/C=C/CN(C)C", "target": "ABCB1", "system": "MDCK-MDR1, Caco-2", "setting": "1 µM, 1 h, pH 7.4", "endpoint": "efflux ratio", "result": 6.37}
